Assay results of several laboratories.
Each line is one published result; the experiments were not run side by side.
Target: cAMP-dependent protein kinase catalytic subunit alpha (PRKACA, Homo sapiens, UniProt P17612)

CCCCC(=O)Nc1ccc(-c2ccc3ncn(CCC)c(=O)c3c2)cn1  remaining binding (binding; competition with immobilised ligand; 0.5 µM): 97%
C#Cc1cnc(Nc2ccnc(CO)c2)nc1Nc1ccccc1S(C)(=O)=NC#N (centres unmarked)  remaining signal (cell-free assay; 1 µM): 100%
C=CC(=O)N1CCC([C@@H]2CCNc3c(C(N)=O)c(-c4ccc(Oc5ccccc5)cc4)nn32)CC1  inhibition (enzyme activity; inhibitor; 1 µM): 9%
CN1CCN(C(=O)c2ccc(NC(=O)Nc3ccc(N(C)c4ccnc(Nc5ccc(CS(C)(=O)=O)cc5)n4)cc3)cc2)CC1  remaining signal (cell-free assay; 1 µM): 100%
COc1ccc2oc(-c3ccc4nc(N)oc4c3)c/c(=N\c3ccccc3NC(=O)CCN)c2c1  remaining binding (binding; 1 µM): 111%
N#Cc1ccc(NC(=O)Nc2ccccc2)cc1  remaining binding (cell-free assay; competition with immobilised ligand; 25 µM): 85%
CO[C@@H]1[C@H](N(C)C(=O)c2ccccc2)C[C@H]2O[C@]1(C)n1c3ccccc3c3c4c(c5c6ccccc6n2c5c31)C(=O)NC4  inhibition (enzyme activity; inhibitor; 1 µM): 59%
COc1ccc2[nH]c3c4[nH]c5ccc(OC)cc5c4c4c(c3c2c1)C(=O)NC4=O  remaining signal (cell-free assay; 1 µM): 87%
